Assay results: ChEMBL document CHEMBL4689842, “EUbOPEN Chemogenomics Library wave 1” (2021)

Legend:
U2OS = assay: Multiplex assay against U2OS; format: toxicity, cell-based; conditions: human
In short: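 At seeding, live cells were stained with Hoechst33342, BioTracker Green Microtubule Cytoskeleton Dye, MitoTracker Red and Annexin V Alexa Fluor 680. After compound addition they were imaged on a CQ1 microscope at 37°C and 5% CO2, and CellPathfinder machine-learning gating sorted them into Hoechst high-intensity objects or normal cells, with normal cells further split into healthy, pyknosed or fragmented nuclei and pyknosed cells into mitotic or apoptotic. Tubulin, mitochondrial-mass and membrane-permeability phenotypes are given as per cents of cells with healthy nuclei.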

Fibroblast = assay: Incucyte cell viability with human fibroblast; format: toxicity, cell-based; conditions: 10 µM, compound concentration 10 uM; further: filed as whole numbers so only -1 and 0 and 1 occur
[1] = 12 h, 1 µM, compound concentration 1 uM, replicate 1
[2] = 12 h, 1 µM, compound concentration 1 uM, replicate 2
[3] = 12 h, 10 µM, compound concentration 10 uM, replicate 1
[4] = 12 h, 10 µM, compound concentration 10 uM, replicate 2
[5] = 24 h, 1 µM, compound concentration 1 uM, replicate 1
[6] = 24 h, 1 µM, compound concentration 1 uM, replicate 2
[7] = 24 h, 10 µM, compound concentration 10 uM, replicate 1
[8] = 24 h, 10 µM, compound concentration 10 uM, replicate 2
[9] = 48 h, 1 µM, compound concentration 1 uM, replicate 1
[10] = 48 h, 1 µM, compound concentration 1 uM, replicate 2
[11] = 48 h, 10 µM, compound concentration 10 uM, replicate 1
[12] = 48 h, 10 µM, compound concentration 10 uM, replicate 2

`CNc1oc(-c2cccc3ccccc23)nc1C#N` was tested, and the “Population Apoptotic (%)” value (U2OS; [1]) was 36%, the “Population Fragmented Nuclei (%)” value (U2OS; [1]) was 22% and the “Population Healthy Nuclei (%)” value (U2OS; [1]) was 67%. For the same compound, the “Population Hoechst High Intensity Objects (%)” value (U2OS; [1]) was 16%, the “Population Membrane Permeable-Phenotype (%)” value (U2OS; [1]) was 10% and the “Population Mitochondria Different-Phenotype (%)” value (U2OS; [1]) was 9%. The “Population Mitotic Cells (%)” value (U2OS; [1]) was 63%, the “Population Normal (%)” value (U2OS; [1]) was 83% and the “Population Pyknosed Nuclei (%)” value (U2OS; [1]) was 10%. The “Population Tubulin-Different-Phenotype (%)” value (U2OS; [1]) was 8%, the “Total Cell Count” value (U2OS; [1]) was 113 and the “Population Apoptotic (%)” value (U2OS; [2]) was 0%. For the same compound, the “Population Fragmented Nuclei (%)” value (U2OS; [2]) was 29%, the “Population Hoechst High Intensity Objects (%)” value (U2OS; [2]) was 15% and the “Population Membrane Permeable-Phenotype (%)” value (U2OS; [2]) was 3%. The “Population Mitochondria Different-Phenotype (%)” value (U2OS; [2]) was 11%, the “Population Mitotic Cells (%)” value (U2OS; [2]) was 100% and the “Population Normal (%)” value (U2OS; [2]) was 84%. The “Population Pyknosed Nuclei (%)” value (U2OS; [2]) was 2%, the “Population Tubulin-Different-Phenotype (%)” value (U2OS; [2]) was 7% and the “Total Cell Count” value (U2OS; [2]) was 100. The “Population Apoptotic (%)” value (U2OS; [3]) was 86%, the “Population Fragmented Nuclei (%)” value (U2OS; [3]) was 49% and the “Population Healthy Nuclei (%)” value (U2OS; [3]) was 18%. The “Population Hoechst High Intensity Objects (%)” value (U2OS; [3]) was 44%, the “Population Membrane Permeable-Phenotype (%)” value (U2OS; [3]) was 3% and the “Population Mitochondria Different-Phenotype (%)” value (U2OS; [3]) was 11%. For the same compound, the “Population Mitotic Cells (%)” value (U2OS; [3]) was 13%, the “Population Normal (%)” value (U2OS; [3]) was 55% and the “Population Pyknosed Nuclei (%)” value (U2OS; [3]) was 32%. For the same compound, the “Population Tubulin-Different-Phenotype (%)” value (U2OS; [3]) was 15%, the “Total Cell Count” value (U2OS; [3]) was 259 and the “Population Apoptotic (%)” value (U2OS; [4]) was 80%. The “Population Fragmented Nuclei (%)” value (U2OS; [4]) was 55%, the “Population Healthy Nuclei (%)” value (U2OS; [4]) was 16% and the “Population Hoechst High Intensity Objects (%)” value (U2OS; [4]) was 46%. The “Population Membrane Permeable-Phenotype (%)” value (U2OS; [4]) was 1%, the “Population Mitochondria Different-Phenotype (%)” value (U2OS; [4]) was 3% and the “Population Mitotic Cells (%)” value (U2OS; [4]) was 19%. The “Population Normal (%)” value (U2OS; [4]) was 53%, the “Population Pyknosed Nuclei (%)” value (U2OS; [4]) was 28% and the “Population Tubulin-Different-Phenotype (%)” value (U2OS; [4]) was 24%. The “Total Cell Count” value (U2OS; [4]) was 92, the “Population Apoptotic (%)” value (U2OS; [5]) was 53% and the “Population Fragmented Nuclei (%)” value (U2OS; [5]) was 18%. For the same compound, the “Population Healthy Nuclei (%)” value (U2OS; [5]) was 75%, the “Population Hoechst High Intensity Objects (%)” value (U2OS; [5]) was 17% and the “Population Membrane Permeable-Phenotype (%)” value (U2OS; [5]) was 2%. The “Population Mitochondria Different-Phenotype (%)” value (U2OS; [5]) was 3%, the “Population Mitotic Cells (%)” value (U2OS; [5]) was 46% and the “Population Normal (%)” value (U2OS; [5]) was 82%. For the same compound, the “Population Pyknosed Nuclei (%)” value (U2OS; [5]) was 5%, the “Population Tubulin-Different-Phenotype (%)” value (U2OS; [5]) was 6% and the “Total Cell Count” value (U2OS; [5]) was 119. For the same compound, the “Population Apoptotic (%)” value (U2OS; [6]) was 25%, the “Population Fragmented Nuclei (%)” value (U2OS; [6]) was 28% and the “Population Healthy Nuclei (%)” value (U2OS; [6]) was 67%. For the same compound, the “Population Hoechst High Intensity Objects (%)” value (U2OS; [6]) was 6%, the “Population Membrane Permeable-Phenotype (%)” value (U2OS; [6]) was 1% and the “Population Mitochondria Different-Phenotype (%)” value (U2OS; [6]) was 10%. The “Population Mitotic Cells (%)” value (U2OS; [6]) was 75%, the “Population Normal (%)” value (U2OS; [6]) was 93% and the “Population Pyknosed Nuclei (%)” value (U2OS; [6]) was 3%. For the same compound, the “Population Tubulin-Different-Phenotype (%)” value (U2OS; [6]) was 21%, the “Total Cell Count” value (U2OS; [6]) was 113 and the “Population Apoptotic (%)” value (U2OS; [7]) was 86%. The “Population Fragmented Nuclei (%)” value (U2OS; [7]) was 50%, the “Population Healthy Nuclei (%)” value (U2OS; [7]) was 17% and the “Population Hoechst High Intensity Objects (%)” value (U2OS; [7]) was 43%. For the same compound, the “Population Membrane Permeable-Phenotype (%)” value (U2OS; [7]) was 3%, the “Population Mitochondria Different-Phenotype (%)” value (U2OS; [7]) was 15% and the “Population Mitotic Cells (%)” value (U2OS; [7]) was 13%. For the same compound, the “Population Normal (%)” value (U2OS; [7]) was 56%, the “Population Pyknosed Nuclei (%)” value (U2OS; [7]) was 32% and the “Population Tubulin-Different-Phenotype (%)” value (U2OS; [7]) was 14%. The “Total Cell Count” value (U2OS; [7]) was 352, the “Population Apoptotic (%)” value (U2OS; [8]) was 81% and the “Population Fragmented Nuclei (%)” value (U2OS; [8]) was 57%. The “Population Healthy Nuclei (%)” value (U2OS; [8]) was 16%, the “Population Hoechst High Intensity Objects (%)” value (U2OS; [8]) was 44% and the “Population Mitochondria Different-Phenotype (%)” value (U2OS; [8]) was 3%. The “Population Mitotic Cells (%)” value (U2OS; [8]) was 18%, the “Population Normal (%)” value (U2OS; [8]) was 55% and the “Population Pyknosed Nuclei (%)” value (U2OS; [8]) was 25%. The “Population Tubulin-Different-Phenotype (%)” value (U2OS; [8]) was 26%, the “Total Cell Count” value (U2OS; [8]) was 116 and the “Population Apoptotic (%)” value (U2OS; [9]) was 56%. For the same compound, the “Population Fragmented Nuclei (%)” value (U2OS; [9]) was 16%, the “Population Healthy Nuclei (%)” value (U2OS; [9]) was 79% and the “Population Hoechst High Intensity Objects (%)” value (U2OS; [9]) was 14%. For the same compound, the “Population Mitochondria Different-Phenotype (%)” value (U2OS; [9]) was 7%, the “Population Mitotic Cells (%)” value (U2OS; [9]) was 43% and the “Population Normal (%)” value (U2OS; [9]) was 85%. The “Population Pyknosed Nuclei (%)” value (U2OS; [9]) was 3%, the “Population Tubulin-Different-Phenotype (%)” value (U2OS; [9]) was 8% and the “Total Cell Count” value (U2OS; [9]) was 243. For the same compound, the “Population Apoptotic (%)” value (U2OS; [10]) was 0%, the “Population Fragmented Nuclei (%)” value (U2OS; [10]) was 29% and the “Population Healthy Nuclei (%)” value (U2OS; [10]) was 68%. For the same compound, the “Population Hoechst High Intensity Objects (%)” value (U2OS; [10]) was 10%, the “Population Membrane Permeable-Phenotype (%)” value (U2OS; [10]) was 1% and the “Population Mitochondria Different-Phenotype (%)” value (U2OS; [10]) was 8%. The “Population Mitotic Cells (%)” value (U2OS; [10]) was 100%, the “Population Normal (%)” value (U2OS; [10]) was 89% and the “Population Pyknosed Nuclei (%)” value (U2OS; [10]) was 2%. The “Population Tubulin-Different-Phenotype (%)” value (U2OS; [10]) was 19%, the “Total Cell Count” value (U2OS; [10]) was 155 and the “Population Apoptotic (%)” value (U2OS; [11]) was 87%. The “Population Fragmented Nuclei (%)” value (U2OS; [11]) was 53%, the “Population Healthy Nuclei (%)” value (U2OS; [11]) was 18% and the “Population Hoechst High Intensity Objects (%)” value (U2OS; [11]) was 43%. For the same compound, the “Population Membrane Permeable-Phenotype (%)” value (U2OS; [11]) was 3%, the “Population Mitochondria Different-Phenotype (%)” value (U2OS; [11]) was 12% and the “Population Mitotic Cells (%)” value (U2OS; [11]) was 12%. For the same compound, the “Population Normal (%)” value (U2OS; [11]) was 56%, the “Population Pyknosed Nuclei (%)” value (U2OS; [11]) was 27% and the “Population Tubulin-Different-Phenotype (%)” value (U2OS; [11]) was 17%. The “Total Cell Count” value (U2OS; [11]) was 525, the “Population Apoptotic (%)” value (U2OS; [12]) was 81% and the “Population Fragmented Nuclei (%)” value (U2OS; [12]) was 57%. The “Population Healthy Nuclei (%)” value (U2OS; [12]) was 14%, the “Population Mitochondria Different-Phenotype (%)” value (U2OS; [12]) was 5% and the “Population Mitotic Cells (%)” value (U2OS; [12]) was 18%. For the same compound, the “Population Tubulin-Different-Phenotype (%)” value (U2OS; [12]) was 26%, the “Total Cell Count” value (U2OS; [12]) was 168 and the “Growth Rate” value (Fibroblast; 0 h, replicate number 1, timepoint 0 hours) was 0. The “Growth Rate” value (Fibroblast; 6 h, replicate number 2, timepoint 6 hours) was 1.
